Experimental data as given in PMC3952852 (Molecular Biology of the Cell, 2014).
One block for each molecule: values may come before it.

What was measured:
ROCK = ROCK (Homo sapiens, UniProt Q13464); assay: in vitro kinase assay, ROCK; assay type: biochemical
Jurkat cells [1] = assay: CXCL12-induced chemotaxis, Transwell, Jurkat cells; assay type: cell-based; conditions: pretreated 30 min, 5 nM CXCL12, 3 h
Outline: (§1)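 Cells at 2×10^6 cells/ml in RPMI1640 with 0.5% BSA were pretreated 30 min at room temperature with test compound or vehicle (final 0.3% DMSO). 2×10^5 cells went into the upper well (5-µm pore Transwell). The lower well held RPMI, 0.5% BSA, 5 nM CXCL12 and compound or vehicle. After 3 h at 37°C, migrated cells in the lower well were counted. Mean ± SD of four independent experiments; one-way ANOVA with Dunnett's test.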

Jurkat cells [2] = assay: CXCL12-induced lamellipodium formation in Jurkat cells; assay type: cell-based; conditions: Dam 30 min, then 5 nM CXCL12 for 20 min
Outline: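 Jurkat cells were given 5 µM test compound or vehicle for 30 min, then 5 nM CXCL12 for 20 min. They were fixed and stained with rhodamine–phalloidin for F-actin, then scored into three classes: large lamellipodia, small lamellipodia, or round without lamellipodium. 200–300 cells were counted per experiment. Class percentages are mean ± SD of three independent experiments.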

[3] = test system: epidermal Langerhans cells; assay: hapten; assay type: in vivo, mouse; conditions: 20 μM topical
Outline: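 BALB/c mice (8–10 wk): each ear painted with 20 µl of 20 µM test compound in 2% DMSO in 1:4 acetone/olive oil, or vehicle. 30 min later, 20 µl 3% TNCB or vehicle applied, ± 20 µM compound; repainted at 12 h; ears taken 24 h post-TNCB. NH4SCN-separated, acetone-fixed epidermal sheets stained with FITC anti-I-Ad; confocal imaging, 15 areas/ear; five experiments, mean ± SD, ANOVA/Dunnett.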

CaMKIα = CaMKIα (Homo sapiens, UniProt Q14012); assay: in vitro kinase assay, CaMKIα; assay type: biochemical
Chain of CaMKIα (Q14012 1-293, species assumed): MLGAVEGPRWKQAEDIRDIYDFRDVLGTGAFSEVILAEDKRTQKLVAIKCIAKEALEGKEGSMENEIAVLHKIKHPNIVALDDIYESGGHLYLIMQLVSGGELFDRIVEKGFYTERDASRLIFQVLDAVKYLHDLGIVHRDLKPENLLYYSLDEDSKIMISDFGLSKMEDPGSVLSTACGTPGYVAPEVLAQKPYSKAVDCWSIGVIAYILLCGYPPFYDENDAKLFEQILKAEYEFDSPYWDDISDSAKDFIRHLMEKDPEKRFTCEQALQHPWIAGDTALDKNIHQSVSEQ

[4] = test system: P-cofilin in N1E-115 cells; assay: cofilin phosphorylation immunoblot in LIMK1-CFP-overexpressing N1E-115 cells; assay type: cell-based; conditions: 30 min
PAK3 = PAK3 (Homo sapiens, UniProt O75914); assay: in vitro kinase assay, PAK3; assay type: biochemical
Chain of PAK3 (O75914 177-559, species assumed): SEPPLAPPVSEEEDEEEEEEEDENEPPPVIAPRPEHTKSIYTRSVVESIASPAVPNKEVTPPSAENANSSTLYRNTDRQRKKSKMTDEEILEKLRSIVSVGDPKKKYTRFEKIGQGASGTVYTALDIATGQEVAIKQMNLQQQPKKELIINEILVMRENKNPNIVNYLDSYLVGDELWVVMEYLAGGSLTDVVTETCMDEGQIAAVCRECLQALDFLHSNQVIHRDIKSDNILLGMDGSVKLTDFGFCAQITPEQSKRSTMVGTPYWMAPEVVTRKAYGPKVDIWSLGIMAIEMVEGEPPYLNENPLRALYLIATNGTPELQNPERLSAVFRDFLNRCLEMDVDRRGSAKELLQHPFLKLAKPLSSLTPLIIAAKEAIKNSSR

[5] = test system: P-cofilin in Jurkat cells; assay: CXCL12-induced cofilin phosphorylation in Jurkat cells; assay type: cell-based; conditions: 5 nM CXCL12 for 5 min
Outline: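 Jurkat cells (RPMI, 10% FCS) were stimulated with 5 nM CXCL12 for 5 min. Lysates in HEPES pH 7.4 lysis/kinase buffer were immunoblotted for P-cofilin, cofilin, P-MAPK and MAPK. P-cofilin was expressed relative to control cells, set at 1.0.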

LIMK1 [6] = molecular target: T1, LIMK1 (Homo sapiens, UniProt P53667); assay type: biochemical; conditions: range of inhibitor concentrations
T1 sequence (P53667 whole entry): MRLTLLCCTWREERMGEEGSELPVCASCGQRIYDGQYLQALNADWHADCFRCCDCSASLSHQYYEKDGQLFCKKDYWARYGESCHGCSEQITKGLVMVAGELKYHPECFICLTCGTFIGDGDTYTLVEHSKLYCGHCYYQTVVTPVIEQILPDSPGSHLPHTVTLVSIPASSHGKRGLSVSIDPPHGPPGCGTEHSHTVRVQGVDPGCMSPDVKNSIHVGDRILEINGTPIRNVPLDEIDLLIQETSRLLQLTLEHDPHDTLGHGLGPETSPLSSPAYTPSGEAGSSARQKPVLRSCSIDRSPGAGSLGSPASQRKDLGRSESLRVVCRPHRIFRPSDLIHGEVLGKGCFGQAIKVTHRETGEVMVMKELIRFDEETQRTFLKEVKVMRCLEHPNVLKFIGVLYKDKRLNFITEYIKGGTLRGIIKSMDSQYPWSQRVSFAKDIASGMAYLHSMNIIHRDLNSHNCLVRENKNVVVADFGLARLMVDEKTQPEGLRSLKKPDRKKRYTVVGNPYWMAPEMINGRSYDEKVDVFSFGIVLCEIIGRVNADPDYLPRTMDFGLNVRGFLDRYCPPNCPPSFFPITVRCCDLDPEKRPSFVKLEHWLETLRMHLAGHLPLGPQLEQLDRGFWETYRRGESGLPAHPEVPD

P-MAPK in Jurkat cells = assay: CXCL12-induced MAPK phosphorylation in Jurkat cells; assay type: cell-based; conditions: 5 nM CXCL12 for 5 min
Outline: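 Jurkat cells grown in RPMI with 10% FCS were stimulated with 5 nM CXCL12 for 5 min, with or without test compound. Cells were lysed in HEPES pH 7.4 lysis/kinase buffer containing NP-40, NaF, Na3VO4 and protease inhibitors. Lysates were immunoblotted for P-MAPK and total MAPK, alongside P-cofilin and cofilin.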

MDA-MB-231 cells = assay: serum-induced Matrigel invasion assay, MDA-MB-231 cells; assay type: cell-based, human; conditions: MDA-MB-231, Matrigel, 15 h
Outline: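 MDA-MB-231 cells (2×10^5 cells/ml) were serum-starved 3 h and resuspended in serum-free DMEM. They were pretreated 30 min at room temperature with test compound or vehicle (final 0.3% DMSO). Transwell inserts (8-µm pore) were coated with 50 µg Matrigel for 1 h at 37°C and washed three times with DMEM. 2×10^4 cells were loaded, with serum in the lower chamber. After 15 h, invaded cells on the lower membrane face were counted. Mean ± SD of six independent experiments; Dunnett's test.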

[7] = test system: P-cofilin in Vero 2-2 cells; assay: 2D gel analysis of 32P-labeled phospho-proteins in whole cell lysates; assay type: cell-based; conditions: 10 μM, 5 h
Src = Src (Homo sapiens, UniProt P12931); assay: in vitro kinase assay, active Src; assay type: biochemical
Chain of Src (P12931 270-523 limits assumed): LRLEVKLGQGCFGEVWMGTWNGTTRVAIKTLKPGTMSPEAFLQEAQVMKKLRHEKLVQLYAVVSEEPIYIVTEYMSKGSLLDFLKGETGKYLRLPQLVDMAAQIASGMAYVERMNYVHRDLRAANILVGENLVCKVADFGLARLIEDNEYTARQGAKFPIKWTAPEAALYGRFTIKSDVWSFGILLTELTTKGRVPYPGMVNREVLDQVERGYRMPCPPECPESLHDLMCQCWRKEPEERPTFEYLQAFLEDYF

JCaM1.6 cells = assay: CXCL12-induced chemotaxis, Transwell, JCaM1.6 cells; assay type: cell-based; conditions: Lck-deficient JCaM1.6, pretreated 30 min, 5 nM CXCL12, 3 h
Outline: as §1

PKCα = PKCα (Homo sapiens, UniProt P17252); assay: in vitro kinase assay, PKCα; assay type: biochemical
LIMK1 [8] = molecular target: T1, LIMK1; assay: in vitro kinase assay, LIMK1; assay type: biochemical; conditions: cofilin substrate; for effect on the kinase activity of LIMK1: concentrations of 1–30 μM
Lck = conditions: read-out: IC50 for Lck; ref Jayasuriya et al., 1992; cited from earlier work

Chain of ROCK (Q13464 1-727): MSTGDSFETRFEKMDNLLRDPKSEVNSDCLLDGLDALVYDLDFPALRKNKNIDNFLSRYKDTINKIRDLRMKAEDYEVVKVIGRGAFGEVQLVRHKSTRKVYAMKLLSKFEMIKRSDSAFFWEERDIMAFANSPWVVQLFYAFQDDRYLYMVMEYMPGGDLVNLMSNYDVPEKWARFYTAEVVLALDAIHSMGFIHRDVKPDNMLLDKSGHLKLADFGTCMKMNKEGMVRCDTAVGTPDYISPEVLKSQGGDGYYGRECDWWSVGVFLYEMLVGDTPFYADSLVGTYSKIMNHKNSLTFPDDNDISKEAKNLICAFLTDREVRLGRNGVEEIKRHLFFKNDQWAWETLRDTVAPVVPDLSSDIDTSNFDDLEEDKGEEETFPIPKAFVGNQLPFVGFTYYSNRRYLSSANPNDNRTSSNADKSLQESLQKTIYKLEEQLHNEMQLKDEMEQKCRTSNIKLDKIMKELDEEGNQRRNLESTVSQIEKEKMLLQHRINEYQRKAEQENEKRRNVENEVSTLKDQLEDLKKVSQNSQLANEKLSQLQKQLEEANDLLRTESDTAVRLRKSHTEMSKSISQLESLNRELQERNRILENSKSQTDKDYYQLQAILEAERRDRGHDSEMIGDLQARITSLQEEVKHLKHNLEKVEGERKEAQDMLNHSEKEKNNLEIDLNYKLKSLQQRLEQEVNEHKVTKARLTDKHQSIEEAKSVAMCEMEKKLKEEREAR

- IC50 (ROCK): > 20 µM
- IC50 (CaMKIα): > 20 µM
- IC50 (PAK3): > 20 µM
- concentration range inhibiting the kinase activity of LIMK1 in detailed in vitro BiFC assays (LIMK1 [6]): 5 to 10 µM
- IC50 (Src): > 20 µM
- IC50 (PKCα): > 20 µM
SMILES: COc1c(C=O)c(O)cc2c1C(=O)c1ccccc1C2=O [Dam, 3-hydroxy-1-methoxy-9,10-dioxoanthraquinone-2-carbaldehyde]
- concentration range inhibiting CXCL12-induced chemotaxis (Jurkat cells [1]): 3 to 10 µM
- effect on lamellipodium formation after CXCL12 stimulation (Jurkat cells [2]): fewer cells with large lamellipodial protrusions and more cells with small or no lamellipodial protrusions
- effect on hapten-induced Langerhans cell size changes ([3]; TNCB): no apparent effect
- effect on Langerhans cell density of control ears ([3]; no TNCB): no effect
- concentration range significantly decreasing P-cofilin level [4]: 5 to 10 µM
- concentration range suppressing CXCL12-induced increase of P-cofilin [5]: 3 to 10 µM
- effect on increase in P-MAPK after CXCL12 stimulation (P-MAPK in Jurkat cells): unaffected
- concentration range significantly suppressing serum-induced invasion (MDA-MB-231 cells): 3 to 10 µM
- amount of P-cofilin in treated cells compared with untreated cells [7]: decreased
- concentration range inhibiting CXCL12-induced chemotaxis (JCaM1.6 cells): 3 to 10 µM

SMILES: O=C1c2c(O)ccc(O)c2C(=O)c2c(NCCNCCO)ccc(NCCNCCO)c21 [mitoxantrone]
- effect on the kinase activity of LIMK1 (LIMK1 [8]): no appreciable effect

- effect of hydroxylamine alone on LIMK1 activity (LIMK1 [8]; LIMK1-CFP): no effect
SMILES: NO [Hydroxylamine, hydroxylamine]

- effect on the kinase activity of LIMK1 (LIMK1 [8]): no appreciable effect
SMILES: Cc1cc(O)c2c(c1)C(=O)c1cc(O)cc(O)c1C2=O [emodin]
- IC50 (Lck): 18.5 µM
